Measurements as given in ChEMBL document CHEMBL3259717, “Synthetic calanolides with bactericidal activity against replicating and nonreplicating Mycobacterium tuberculosis” (J Med Chem, 2014).
≈ marks a conversion by molar mass, not a printed value.

Legend:
[1] = test system: Mycobacterium tuberculosis; assay: Antibacterial activity against replicating form of Mycobacterium tuberculosis MC2 6220 assessed as growth inhibition after 7 days by high-throughput screening assay; assay type: functional; conditions: MC2 6220, 168 h
In short: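 Attenuated Mtb mc26220 ΔpanCDΔlysA in 7H9 with glycerol, tyloxapol, OADC, casein amino acids, 240 μg/mL L-lysine, 24 μg/mL pantothenate. Mid-log cells diluted to OD580 0.01 in 384-well plates, compound in DMSO, 7 days at 37 °C, 20% O2, 5% CO2. OD580 read; MIC90 = 90% growth inhibition vs DMSO.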

[2] = test system: Mycobacterium tuberculosis; assay: Antibacterial activity against non-replicating form of Mycobacterium tuberculosis MC2 6220 assessed as growth inhibition after 3 days by high-throughput screening assay; assay type: functional; conditions: MC2 6220, 72 h
In short: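 Log-phase mc26220 washed in PBS/tyloxapol, resuspended in Sauton's-based NR medium (butyrate, 0.5 mM NaNO2, pH 5.0) at OD580 0.1. Compound exposure 3 days at 37 °C, 1% O2, 5% CO2. Then R medium added (5-fold dilution), 7 days outgrowth at 20% O2. OD580 read; MIC90 = 90% inhibition vs DMSO.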

[3] = Cytotoxicity against human HepG2 cells assessed as decrease in ATP signal after 2 days by CellTiter-Glo assay; assay type: cell-based; conditions: read-out: LD50
In short: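 HepG2 in DMEM with 10% FBS, pyruvate, glutamine, HEPES and nonessential amino acids, seeded 3000 cells/well in 384-well plates. Compound for 2 days at 1% final DMSO. ATP read by CellTiter-Glo luminescence. LD50 = 50% drop in ATP signal vs DMSO. SI = LD50/MIC90 against replicating Mtb.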

Structure (SMILES) | MIC90 [1] | MIC90 [2] | CC50 at 48 h [3]
Cc1cc(=O)oc2cc(NC(=O)c3ccc([N+](=O)[O-])o3)c3c(c12)OC(C)(C)C=C3 | > 20 µg/mL | > 20 µg/mL | –
CCCc1cc(=O)oc2cc(C#CCO)c3c(c12)OC(C)(C)C=C3 | > 16 µg/mL | > 16 µg/mL | > 16 µg/mL
CCCc1cc(=O)oc2c1c(O)cc1oc([N+](=O)[O-])cc12 | > 14 µg/mL | > 14 µg/mL | –
CCCc1cc(=O)oc2cc(NC(=O)c3ccccc3)c3c(c12)OC(C)(C)C=C3 | > 19 µg/mL | > 19 µg/mL | –
CCCc1cc(=O)oc2c3c(c4c(c12)OC(C)(C)C=C4)OC(C)(OC(C)=O)C3=O (stereo not drawn) | > 20 µg/mL | > 20 µg/mL | –
CCCc1cc(=O)oc2cc(OC3CCCC3)c3c(c12)OC(C)(C)C=C3 | > 23 µg/mL | > 23 µg/mL | > 23 µg/mL
CCCc1cc(=O)oc2cc(NCc3cccc(F)c3)c3c(c12)OC(C)(C)C=C3 | > 20 µg/mL | > 20 µg/mL | –
CCCc1cc(=O)oc2cc(OCCN3CCOCC3)c3c(c12)OC(C)(C)C=C3 | 20 µg/mL (≈ 50.1 µM) | > 20 µg/mL | 20 µg/mL (≈ 50.1 µM)
CCCc1cc(=O)oc2c3c(cc(OCCO)c12)O[C@H]([N+](=O)[O-])[C@H]3O (racemic) | < 1 µg/mL | < 1 µg/mL | < 1 µg/mL
CCCc1cc(=O)oc2cc(OC3CCCCC3)c3c(c12)OC(C)(C)C=C3 | > 18 µg/mL | > 18 µg/mL | > 18 µg/mL
CCCc1c(F)c(=O)oc2c1c1c(c3oc([N+](=O)[O-])cc32)C=CC(C)(C)O1 | 19 µg/mL (≈ 50.9 µM) | 19 µg/mL (≈ 50.9 µM) | –
Cc1c(Cc2ccccc2)c(=O)oc2c1c1c(c3oc([N+](=O)[O-])cc32)C=CC(C)(C)O1 | 2 µg/mL (≈ 4.79 µM) | > 21 µg/mL | –
CCCc1cc(=O)oc2cc(N3CCN(C(=O)Nc4ccc(F)cc4)CC3)c3c(c12)OC(C)(C)C=C3 | > 25 µg/mL | > 25 µg/mL | > 25 µg/mL
CCCc1cc(=O)oc2c3c(cc(OCCOC(=O)c4cnccn4)c12)O[C@H]([N+](=O)[O-])[C@H]3O (racemic) | < 1 µg/mL | < 1 µg/mL | < 1 µg/mL
CCCc1cc(=O)oc2c(C(=O)N3CCOCC3)c(O)c3c(c12)OC(C)(C)C=C3 | > 20 µg/mL | > 20 µg/mL | > 20 µg/mL
CCCc1cc(=O)oc2c(C(=O)CC)c(N3CCN(c4ccccn4)CC3)c3c(c12)OC(C)(C)C=C3 | > 24 µg/mL | > 24 µg/mL | –
CCCc1cc(=O)oc2cc(OC)c3c(c12)OC(C)(C)C=C3 | > 15 µg/mL | > 15 µg/mL | –
CCCc1cc(=O)oc2c3c(c4cc([N+](=O)[O-])oc4c12)OC(C)CC3=O (stereo not drawn) | > 50 µg/mL | 6 µg/mL (≈ 16.8 µM) | –
CCCc1cc(=O)oc2c1c(-c1ccc(F)cc1)cc1oc([N+](=O)[O-])cc12 | 0.7 µg/mL (≈ 1.91 µM) | 18 µg/mL (≈ 49 µM) | –
CCCc1cc(=O)oc2cc(OC(=O)/C=C/c3ccccc3)c3c(c12)OC(C)(C)C=C3 | > 21 µg/mL | > 21 µg/mL | –
CCCc1cc(=O)oc2cc(C#Cc3ccc(C)cc3)c3c(c12)OC(C)(C)C=C3 | > 19 µg/mL | > 19 µg/mL | > 19 µg/mL
CCCc1cc(=O)oc2cc(NCc3ccccc3)c3c(c12)OC(C)(C)C=C3 | 19 µg/mL (≈ 50.6 µM) | > 19 µg/mL | –
CC1(C)C=Cc2c(c3c(-c4ccccc4)cc(=O)oc3c3cc([N+](=O)[O-])oc23)O1 | 2 µg/mL (≈ 5.14 µM) | 19 µg/mL (≈ 48.8 µM) | –
CCCc1cc(=O)oc2cc(C#Cc3ccc(F)cc3)c3c(c12)OC(C)(C)C=C3 | > 19 µg/mL | > 19 µg/mL | > 19 µg/mL
CCCc1cc(=O)oc2cc(N3CCN(C(=O)NC4CCCCC4)CC3)c3c(c12)OC(C)(C)C=C3 | > 24 µg/mL | > 24 µg/mL | > 24 µg/mL
CCCc1cc(=O)oc2cc(OC(C)C)c3c(c12)OC(C)(C)C=C3 | > 16 µg/mL | > 16 µg/mL | > 16 µg/mL
CCCc1cc(=O)oc2cc(OCCc3cccs3)c3c(c12)OC(C)(C)C=C3 | > 20 µg/mL | > 20 µg/mL | –
CCCc1cc(=O)oc2cc(Nc3ccccc3)c3c(c12)OC(C)(C)C=C3 | > 18 µg/mL | > 18 µg/mL | –

Structure (SMILES) | MIC90 [1] | MIC90 [2] | CC50 at 48 h [3]
CCCc1cc(=O)oc2c(C(=O)CC)c(N3CCOCC3)c3c(c12)OC(C)(C)C=C3 | > 21 µg/mL | > 21 µg/mL | –
CCCc1cc(=O)oc2cc(N3CCN(C(=O)NCc4ccccc4)CC3)c3c(c12)OC(C)(C)C=C3 | > 24 µg/mL | > 24 µg/mL | > 24 µg/mL
CCCc1cc(=O)oc2cc(NC(=O)Nc3ccc(F)cc3)c3c(c12)OC(C)(C)C=C3 | > 21 µg/mL | > 21 µg/mL | –
CCCC1CC(=O)Oc2c1c1c(c3oc([N+](=O)[O-])cc23)C=CC(C)(C)O1 (stereo not drawn) | > 18 µg/mL | > 18 µg/mL | –
CCCc1cc(=O)oc2cc(N3CCSCC3)c3c(c12)OC(C)(C)C=C3 | > 19 µg/mL | > 19 µg/mL | –
CCCc1cc(=O)oc2c1c1c(c3occc32)C=CC(C)(C)O1 | > 100 µg/mL | > 100 µg/mL | –
CCCc1cc(=O)oc2c(C(=O)CC)c(N3CCN(c4ccc(OC)cc4)CC3)c3c(c12)OC(C)(C)C=C3 | > 26 µg/mL | > 26 µg/mL | –
CCCc1cc(=O)oc2cc(OC(=O)c3ccccc3)c3c(c12)OC(C)(C)C=C3 | > 20 µg/mL | > 20 µg/mL | –
CCCc1cc(=O)oc2cc(OCC3CC3)c3c(c12)OC(C)(C)C=C3 | > 17 µg/mL | > 17 µg/mL | –
CCCc1cc(=O)oc2cc(NC(=O)c3cnccn3)c3c(c12)OC(C)(C)C=C3 | > 20 µg/mL | > 20 µg/mL | –
CCCc1cc(=O)oc2c1c(OCCN1CCOCC1)cc1oc([N+](=O)[O-])c(CO)c12 | 100 µg/mL (≈ 231 µM) | 100 µg/mL (≈ 231 µM) | –
CCCc1cc(=O)oc2cc(OCc3ccccc3)c3c(c12)OC(C)(C)C=C3 | > 19 µg/mL | > 19 µg/mL | –
CCCc1cc(=O)oc2cc(OCC(=O)NCCc3ccccc3)c3c(c12)OC(C)(C)C=C3 | > 22 µg/mL | > 22 µg/mL | –
CCCc1cc(=O)oc2c(C(=O)CC)c(N(C)C)c3c(c12)OC(C)(C)C=C3 | > 18 µg/mL | > 18 µg/mL | –
CCCc1cc(=O)oc2cc(NC(C)=O)c3c(c12)OC(C)(C)C=C3 | > 16 µg/mL | > 16 µg/mL | –
CCCc1cc(=O)oc2cc(OC3CCN(C(=O)Nc4ccc(F)cc4)CC3)c3c(c12)OC(C)(C)C=C3 | > 24 µg/mL | > 24 µg/mL | –
CCCc1cc(=O)oc2c3c(c4c(c12)OC(C)(C)C=C4)OC(OC(C)=O)C3=O (stereo not drawn) | > 100 µg/mL | 6 µg/mL (≈ 15.6 µM) | –
CCCc1cc(=O)oc2cc(NCc3ccc(F)cc3)c3c(c12)OC(C)(C)C=C3 | > 20 µg/mL | > 20 µg/mL | –
CCCc1cc(=O)oc2cc(N3CCC(O)CC3)c3c(c12)OC(C)(C)C=C3 | > 18 µg/mL | > 18 µg/mL | –
CC1(C)C=Cc2c(c3c4c(c(=O)oc3c3cc([N+](=O)[O-])oc23)CCCC4)O1 | < 0.2 µg/mL | 2 µg/mL (≈ 5.44 µM) | –
CCCc1cc(=O)oc2cc(NC(=O)Nc3cccc4ccccc34)c3c(c12)OC(C)(C)C=C3 | > 23 µg/mL | > 23 µg/mL | –
CCCc1cc(=O)oc2c(C(=O)CC)c(N3CCN(Cc4ccc(F)cc4)CC3)c3c(c12)OC(C)(C)C=C3 | > 26 µg/mL | 26 µg/mL (≈ 50.1 µM) | –
CCCc1cc(=O)oc2cc(OC(C)=O)c3c(c12)OC(C)(C)C=C3 | > 16 µg/mL | > 16 µg/mL | –
CCCc1cc(=O)oc2c(C(=O)CC)c(N3CCN(c4ccncc4)CC3)c3c(c12)OC(C)(C)C=C3 | > 24 µg/mL | > 24 µg/mL | –
CCCc1cc(=O)oc2c(C(=O)CC)c(N3CCSCC3)c3c(c12)OC(C)(C)C=C3 | > 21 µg/mL | > 21 µg/mL | –
CCCc1cc(=O)oc2c3c(c4c(c12)OC(C)(C)C=C4)OC(O)C3=O (stereo not drawn) | > 17 µg/mL | 17 µg/mL (≈ 49.7 µM) | –
CCCc1cc(=O)oc2cc(OCCCO)c3c(c12)OC(C)(C)C=C3 | > 17 µg/mL | > 17 µg/mL | –
